# Screening data as filed in PubChem.
# Furin inh: human furin inhibition. purified furin, fluorogenic substrate cleavage. P09958. 0.061% of 220,000 active. inhibition, % at 20 µM or 30 µM; in the data active means inhibition above about 25%
# thrombin 1536: blocks human thrombin protease activity; P00734; AID 1046; alpha-thrombin, Boc-VPR-AMC fluorogenic substrate cleavage; 0.26% of 220,000 active; inhibition, % at 5 µM;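 active means inhibition at or above 40%; inactive means inhibition below 40%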;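 further: 0% = enzyme with no compound and 100% = wells without enzyme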
#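 Material: human alpha-thrombin protein. Incubation: reaction at ambient temperature. Technique: fluorescence of released AMC, ex 355 nm, em 460 nm. Control set: no-compound enzyme wells and no-enzyme blanks. Also added: Boc-VPR-AMC substrate, 15 µM final. Buffer or medium: pH 7.5 Tris (50 mM) with NaCl 150 mM, Tween 20 0.05%.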
# PERK inhibitor: human PERK inhibition, primary cell-based screen; CHO PERK-DD fusion, SEAP luminescence translation reporter; inhibition, % at 5.6 µM; Q9NZJ5; 0.17% of 220,000 active;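 active means inhibition above the mean inhibition of all tested compounds plus 3 SD, set separately per screening campaign, cut at about 2.9% in these data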;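 further: PERK kinase domain activated by AP20187 dimerizer at 100 nM; 0% = DMSO with dimerizer and 100% = rapamycin at 8.4 µM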
# KLK5 inh: blocks human kallikrein 5 protease activity; inhibition, % at 5 µM; recombinant hK5, fluorogenic AMC substrate cleavage; 0.59% of 210,000 active;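 active means inhibition of 40% or more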;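 further: 0% = enzyme controls without compound and 100% = no-enzyme blanks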
# Target sequence (Q9Y337 67-293 limits assumed): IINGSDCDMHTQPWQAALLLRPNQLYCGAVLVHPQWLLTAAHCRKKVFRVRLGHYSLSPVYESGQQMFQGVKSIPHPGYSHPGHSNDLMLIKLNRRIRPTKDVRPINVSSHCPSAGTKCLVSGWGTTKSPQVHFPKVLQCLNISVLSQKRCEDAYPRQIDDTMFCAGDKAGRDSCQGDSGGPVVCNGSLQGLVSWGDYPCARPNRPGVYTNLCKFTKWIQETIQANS
# FXIIa inh: inhibitors of human coagulation factor XIIa; purified FXIIa, Boc-QGR-AMC fluorogenic substrate, 2 h; inhibition, % at 5 µM; 0.3% of 220,000 active; AID 800; in the data active means inhibition above about 40%;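 further: 0% = enzyme with no compound and 100% = blank without enzyme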
# FXIa inh: blocks human coagulation factor XIa protease activity; 0.14% of 220,000 active; inhibition, % at 5 µM; P03951; AID 798; purified FXIa, Boc-Glu-Ala-Arg-AMC fluorogenic substrate;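 active means inhibition of at least 40%; inactive means inhibition below 40%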;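 further: fluorescence of freed AMC excited at 355 nm; 0% = enzyme without compound and 100% = no enzyme blank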
# An asterisk follows results filed as active; / = no result shown. Shown are actives, neighbours in structure and some others; about 1.2% of the full set was active somewhere.
SMILES,Furin inh,thrombin 1536,PERK inhibitor,KLK5 inh,FXIIa inh,FXIa inh
Cc1ccc(OCC(=O)N2CCC(N3CCCCCC3)CC2)cc1,-24,42*,0,-32,-1,-14
CCOc1ccc(NC(=S)N=Nc2c(O)[nH]c3ccccc23)cc1,-19,-3,0,-6,6,-1
CC(=O)NN1C(=O)/C(=C\c2ccccc2)SC1=S,6,3,0,89*,-1,-3
O=C(c1ccc(CNS(=O)(=O)c2ccc(Br)cc2)cc1)N1CCCC1,-24,1,0,/,13,-1
Cc1cc(C(=O)O)ccc1-n1c(C)ccc1C,-3,4,3.3*,-12,15,7
O=C1NC(=O)C2(COC(c3cccc([N+](=O)[O-])c3)OC2)S1 (stereo not given),-26,-4,1,0,6,-3
COc1ccc(-c2nnc(NC(=O)c3cccs3)s2)c(OC)c1,-8,-3,0,27,5,-18
CCc1nnc(NC(=O)C(CC)CC)s1,-15,2,1,7,7,2
O=[N+]([O-])c1ccc(C(O)C23CN4CN(CN(C4)C2)C3)cc1 (stereo not given),-22,-1,0,4,11,2
Cc1ccc(S(=O)(=O)NC(CC(=O)NCC2CCCO2)c2ccccc2)cc1 (stereo not given),-24,-7,1,-3,3,-3
CCOC(=O)c1cc(C)sc1/N=C/C1C(=O)CCCC1=O,37*,1,2,-3,14,1
O=C(NN1C(=O)c2ccccc2C1=O)c1ccccc1[N+](=O)[O-],-11,-7,1,-8,0,-5
COc1ccc(-c2nn3cnnc3s2)cc1OC,-18,45*,1,129*,18,12
O=C(O)CCC(=O)CCC(=O)c1ccc(Cl)cc1,-19,14,1,44*,33,9
O=C(CN1CCOCC1)N1CCc2ccccc2C(c2ccccc2)C1 (stereo not given),-22,20,1,73*,-2,10
Cc1ccc(NC(=O)NCc2ccc3c(c2)OCO3)cc1,-7,2,0,6,75*,6
Cc1cc(C(=O)Nc2ccc3c(c2)CCC3)c2ccccc2n1,-21,-5,0,-4,4,-1
COc1cccc(C(=O)NC(=S)Nn2cnnc2)c1OC,-23,2,0,0,6,-1
COc1ccc(Cn2nnnc2C(c2ccccc2Cl)N2CCC(C(N)=O)CC2)cc1 (stereo not given),2,-1,0,-11,3,-4
CC1CN(CC(O)COC2CCC(C(C)(C)C)CC2)CC(C)O1 (stereo not given),0,2,1,43*,26,28
O=c1[nH]c2cc3c(cc2cc1CN(Cc1nnnn1CC1CCCO1)C1CCCCC1)OCO3 (stereo not given),-70,3,1,54*,-11,-5
CCOC(=O)c1cc(CC)sc1/N=C/C1C(=O)CCCC1=O,6,0,0,1,9,-2
CC1(C)C2CCC(C2)C1(C)N=C1OC(CCl)CS1 (stereo not given),-13,14,0,52*,22,53*
O=C(C1Cc2ccccc2CN1S(=O)(=O)c1cccs1)N1CCCCCC1 (stereo not given),-20,3,-1,-13,16,-1
O=C(c1cc2cccc([N+](=O)[O-])c2oc1=O)N1CCOCC1,0,-3,1,-1,5,-1
SMILES,Furin inh,thrombin 1536,PERK inhibitor,KLK5 inh,FXIIa inh,FXIa inh
CCC(CO)[n+]1c(C)cc(/C=C2\Sc3ccccc3N2Cc2ccccc2)cc1C (stereo not given),29*,4,0,-1,7,-4
COc1ccc2c(c1)-c1nc(NC(=O)c3cccs3)sc1CC2,-5,4,-1,-14,22,49*
O=C(c1nc2ccccc2s1)N1CCN(c2ccccn2)CC1,-16,45*,0,-18,0,-14
O=C(OCC(=O)N1CCCc2ccccc21)c1ccc(Cl)nc1,-16,28,-1,29,47*,14
Cn1ccnc1C(=O)c1ccc(Cl)c(S(=O)(=O)N2CCOCC2)c1,3,-1,-1,1,5,4
NC1=NC(=O)/C(=C\C=C\c2ccccc2)S1,-17,15,-1,55*,4,6
Cc1ccc(OCC(=O)NCCc2c[nH]c3ccccc23)cc1,-19,-13,-1,-6,2,-8
CCOc1ccc(C(=O)n2cnnc2N)cc1,-14,-3,2,41*,38,7
Cc1ccc(N=Nc2ccc(C)cc2NC(=O)Nc2ccccc2F)cc1,-9,3,1,-2,10,-6
N#Cc1c[nH]n2c(=O)c3c(nc12)CCC3,-29,-4,1,-5,2,-4
O=C(CN1C(=O)/C(=C\c2cccc(Cl)c2)Oc2ccccc21)N1CCN(c2ccccn2)CC1,-53,-37,1,-19,-15,-26
CC(C1CC2CCC1C2)N1CC(O)=C(c2nc3ccccc3[nH]2)C1=N (stereo not given),1,4,-1,27,49*,27
Cc1ccc(-c2cc(C(F)F)n3ncc(C(=O)N4CCCCC4c4cccnc4)c3n2)cc1 (stereo not given),-27,-6,0,0,9,-1
CC(C)(C)C(=O)N(Cc1ccc(Cl)cc1)Cc1cccnc1,-31,1,1,3,5,11
COc1ccc(-c2ccc(C#N)c(SCC(=O)NCCc3ccccc3)n2)cc1OC,-41,56*,0,-18,-43,-17
COc1nc(NCCN2CCOCC2)nc(Nc2ccccc2)n1,-25,13,0,69*,22,4
O=C1Cc2cc(CCN3CCN(c4nsc5ccccc45)CC3)c(Cl)cc2N1,/,/,1,/,/,/
O=C1CC(N2CCN(Cc3ccc(Cl)cc3)CC2)C(=O)N1CCc1ccccc1 (stereo not given),2,9,-2,18,41*,21
Nc1nc(SCC(=O)Nc2ccc(OCc3ccccc3)cc2)n[nH]1,-5,-2,0,44*,39,23
O=S(=O)(c1cc(Cl)ccc1Cl)N1CCCC1,-22,3,-1,-11,11,-9
Cc1c(NC(=O)C2CCCN2S(=O)(=O)c2ccc(Cl)cc2)c(=O)n(-c2ccccc2)n1C (stereo not given),-9,6,0,-3,3,1
Cn1c(CN2CCCCC2)nc2cc(NS(=O)(=O)c3ccc(Cl)cc3)ccc21,-16,76*,-1,3,17,5
Cc1cc(F)ccc1S(=O)(=O)Nc1ccccc1C(=O)NCc1ccccn1,-8,36,0,50*,29,34
O=C(Cc1ccccc1)NC(NC(=S)Nc1cc(Cl)ccc1Cl)C(Cl)(Cl)Cl (stereo not given),-23,16,1,18,103*,20
O=C(c1ccc(-c2ccc(Cl)cc2)o1)N1CCN(c2ccc([N+](=O)[O-])cc2Cl)CC1,-18,-11,1,-17,0,-6
